From PubChem BioAssay
Cneo AK release: Cryptococcus neoformans cell lysis inducers, primary screen, AK release luminescence, single concentration; AID 651654, 2012; C. neoformans lysis, adenylate kinase release luminescence, 4 h; normalised: neutral wells 0, clomiphene wells 100; lysis activity, % at 15 µM; 0.2% of 360,000 active;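 active = mean lysis activity across replicates of at least 80%, whatever share of replicates individually reach that level; inactive = mean lysis activity below 80%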
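Schedule: static 4 h at 37 °C with compound, 1 h detection; system: C. neoformans cells; benchmarks: Clomiphene as positive control; buffer or medium: fresh YPD medium; measure: luminescence rise reflecting yeast cell lysis; measured by: luminescent adenylate kinase detection reagent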
FGF22 binding: binders of human FGF22 protein, primary screen, FGF22 synaptogenesis inhibitor project, biophysical, thermal shift, single point; Fibroblast growth factor 22 (Homo sapiens), Q9HCT0; activity (Tm shift, normalised), % at 9.99 µM; AID 651658, 2012; recombinant FGF22 thermal shift, SYPRO orange fluorescence; percent of sucrose octasulfate shift, DMSO zero; 1.5% of 340,000 active;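 active = mean Tm shift, scaled 0 neutral to 100 positive control, at about 1.3% or above, every replicate too, limit read from the data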
Target sequence (Q9HCT0 whole entry, looked up): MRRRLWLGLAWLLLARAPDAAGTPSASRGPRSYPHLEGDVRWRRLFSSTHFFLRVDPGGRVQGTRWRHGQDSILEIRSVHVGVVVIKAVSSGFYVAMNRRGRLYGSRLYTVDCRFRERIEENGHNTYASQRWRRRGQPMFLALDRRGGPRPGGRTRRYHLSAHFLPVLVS
PGC1a acetyl inh: inhibitors of PGC1a acetylation signal, primary screen, cell-based, U2OS, AlphaScreen, inhibitor mode | AlphaScreen anti-acetyl-lysine; with virally co-expressed GCN5 acetyltransferase | inhibition, % at 15.6 µM | 0.17% of 350,000 active;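 active = every replicate shows inhibition of at least 40%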;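 also: 0% = neutral control wells and 100% = positive control wells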
PglD inh: C. jejuni PglD acetyltransferase inhibitors, primary screen, biochemical, DTNB colorimetric, single point; purified PglD enzyme, DTNB colorimetric CoA detection; inhibition, % at 12.5 µM; AID 602405, 2012; 0.098% of 360,000 active; in the data active = inhibition above about 16%, passing the limit was not always enough
Vif inh: HIV Vif self-association inhibitors, primary screen, imaging, HEK293T, single point. HEK293T cells, Vif self-association by quenched fluorescence, 24 h. inhibition, % at 7.49 µM. 0.35% of 340,000 active. AID 602346, 2012; in the data active = inhibition above about 50%, passing the limit was not always enough
rRNA inh HTS: reduced GFP signal of wild-type E. coli, primary screen, bacterial rRNA inhibitor project, GFP/RFP fluorescence, OD600, single point; 1.6% of 350,000 active; E. coli WT GFP vs humanized-ribosome RFP mutants, 24 h; active compounds read low; DMSO median 0, no signal -100; GFP signal change (wild-type ribosome), % (no concentration beside the values);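 active = significant combined selectivity score with lowered wild-type GFP, culture density cut under 30%, mutant RFP and density less affected; inactive = any of these conditions unmet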
Starred values were filed as active, the others as inactive; x = no result given. Sampled rows, rich in hits. Any-hit rate of the full collection: about 2.9%.

SMILES	Cneo AK release	FGF22 binding	PGC1a acetyl inh	PglD inh	Vif inh	rRNA inh HTS
c1ccc(Nc2cccc3ccccc23)cc1	-3	0	-8	4	2	-17
COCC(=O)N(C)C[C@@H]1Oc2cc(C#C[C@H](C)O)ccc2S(=O)(=O)N([C@H](C)CO)C[C@@H]1C	-8	0	-5	1	x	2
CC1(C)Cc2c(ccc3ccccc23)C2=C(C(=O)N3CCCC3)C(=O)C(=O)N21	x	0	0	x	4	-26*
CC(NC(=O)N(Cc1ccccc1)Cc1ccc2c(c1)OCO2)(C(F)(F)F)C(F)(F)F	-2	x	-1	3	83*	x
N#Cc1ccccc1NC(=O)CSC1=Nc2ccccc2C2CC=NN12 (configuration not stated)	1	44*	x	3	-5	12
Cc1cc(C(=O)N/N=C/c2ccc(-c3ccc([N+](=O)[O-])cc3Cl)o2)n[nH]1	-1	0	x	-1	-5	-32*
COc1cccc2cc(-c3n[nH]c(=S)n3C)oc12	2	42	4	1	4	-8
COc1ccc(NC(=O)/C(Cl)=C(/Cl)S(=O)Cc2ccccc2)cn1 (configuration not stated)	x	x	71*	x	2	x
Cc1ccc(C(C[N+](=O)[O-])c2c(N)n(C)c(=O)n(C)c2=O)cc1 (configuration not stated)	x	0	-4	x	7	-24*
N#Cc1ccccc1COc1ccc(/C=C/C(=O)O)cc1	x	43*	x	x	-7	5
Cc1cc(NC(=O)CSc2nccn2-c2cccc(C)c2C)no1	x	42	x	x	-15	-28*
O=c1cc(N2CCCCC2)c(-c2ccccc2)nn1Cc1ccccc1	x	0	-6	x	7	-60
COc1ccc(NC(=O)N(C)C[C@H]2Oc3ccc(NC(=O)CCN4CCOCC4)cc3CC(=O)N([C@H](C)CO)C[C@@H]2C)cc1	-4	0	0	0	x	2
COc1ccc2c3c([nH]c2c1)[C@H](CO)N(C(=O)C1CC1)CC31CCN(C)CC1	x	0	x	x	x	6
CC(=O)NCC(=O)NC(C(=O)Nc1ccc2c(c1)OCCO2)c1ccc(C)cc1 (configuration not stated)	0	x	-3	7	1	x
CC(=O)N1CCN(CCS(=O)(=O)c2cc(Cl)ccc2Cl)CC1	x	0	10	x	5	4
COc1ccc(-c2n[nH]c(=S)n2-c2ccc3c(c2)OCCO3)cc1	1	x	8	-3	0	x
Cc1cccc(N2CCc3c2nc2ccc(Br)cc2c3N)c1	8	0	-3	-7	x	-49*
CN(C)C(=O)c1cccc(-c2ccc([C@H]3[C@@H](CO)N4CCCCN(CCC(F)(F)F)C[C@@H]34)cc2)c1	1	-1	-1	3	x	6
C[C@@H]1CCCCO[C@H](CN(C)Cc2ccc3c(c2)OCO3)[C@H](C)CN([C@H](C)CO)C(=O)c2cc(NC(=O)Nc3cccc4ccccc34)ccc2O1	88*	-1	-5	1	x	-2
CNC(=O)C[C@@H]1CC[C@@H]2[C@H](COC[C@@H](O)CN2C(=O)Nc2ccc3c(c2)OCO3)O1	113*	0	3	-3	x	-1
O=C(COC(=O)c1ccc(O)cc1)Nc1ccc(OC(F)F)cc1	2	0	4	0	6	10
O=[N+]([O-])c1ccccc1NCc1c(O)ccc2ccccc12	1	0	x	-1	2	-22*
NC(=O)NCC#Cc1ccc2c(c1)[C@]1(C(=O)N2)[C@H](C(N)=O)[C@H]2C(=O)O[C@H](c3ccccc3)[C@H](c3ccccc3)N2[C@@H]1c1ccccc1OCCO	96*	0	x	2	x	x
Cc1noc(C)c1COc1ccc(CC(=O)NCc2ccccc2)cc1	x	0	1	x	-2	1
SMILES	Cneo AK release	FGF22 binding	PGC1a acetyl inh	PglD inh	Vif inh	rRNA inh HTS
CCCNC(=O)N(C)C[C@H]1Oc2cc(-c3cncnc3)ccc2S(=O)(=O)N([C@H](C)CO)C[C@@H]1C	1	0	9	-3	x	3
Cc1cccc(S(=O)(=O)N[C@H]2CC[C@H](CCNC(=O)c3cnccn3)O[C@H]2CO)c1	-13	0	3	2	x	-1
COc1cccc(NC(=O)CN2CCSc3ccccc32)c1	x	0	x	x	-2	-18
Cc1ccc(C)c(-n2c(SCC(=O)N3CCC(C(=O)O)CC3)nnc2-c2cccc(Cl)c2)c1	x	44*	x	x	16	-11
CCC(=O)NC(=S)Nc1ccc(N2CCOCC2)cc1	x	0	10	x	-2	8
Cn1nc(C(=O)Nc2ccc(S(=O)(=O)N3CCCCC3)cc2)c2ccccc2c1=O	0	0	-13	-4	9	-21*
N#C/C(=C/C=C/c1ccccc1)C(=O)Nc1ccccc1	1	0	9	2	-5	24
CN1C(=O)c2cc(NC(=O)c3ccccc3Cl)ccc2OC[C@H]2O[C@H](CC(=O)NCC(F)(F)F)CC[C@H]21	37	0	x	5	x	x
CN(Cc1ccccc1)c1nc(-c2ccc([N+](=O)[O-])cc2)nc2ccccc12	1	x	10	4	-15	x
COc1ccc(/C=N/NC(=S)Nc2ccccc2)cc1	x	45*	x	x	11	-35
O=S(=O)(Nc1cc(S(=O)(=O)N2CCOCC2)ccc1O)c1ccc2c(c1)OCCCO2	3	0	14	2	7	-1
COc1cc(C(=O)NCCN2C(=O)S/C(=C\c3cccs3)C2=O)cc(OC)c1OC	-3	0	-11	1	4	-1
Cc1ccc(CN2CCN(Cc3cnc(C)s3)CC2CCO)o1 (configuration not stated)	x	44*	x	x	-2	15
c1ccc(Nc2nc(N3CCCC3)nc(N3CCOCC3)n2)cc1	0	0	x	-3	33	3
CCOC(=O)CSc1ccc2ccccc2n1	x	43*	2	x	-3	-11
O=C(N/N=C/C(Br)=C/c1ccccc1)C(O)c1ccccc1 (configuration not stated)	-7	0	-49	2	-3	-27*
CCN(CC)c1ccc2cc(C(N)=O)c(=O)oc2c1	-2	0	-18	-6	132*	6
